Source: ChEMBL document CHEMBL1138855, “Topomimetics of amphipathic beta-sheet and helix-forming bactericidal peptides neutralize lipopolysaccharide endotoxins” (J Med Chem, 2006)
Calls of active or inactive are those of the source. The calls are words filed in the database; no cut-off is given here.

Assays:
Pseudomonas aeruginosa [1] = assay: Antibacterial activity against Pseudomonas aeruginosa assessed as LPS neutralisation at 5 uM by LAL assay; format: functional, organism-based
Escherichia coli [2] = assay: Antibacterial activity against Escherichia coli 055:B5 assessed as LPS neutralisation by LAL assay; format: functional, organism-based
Method in brief: (§1)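 LPS was used at 0.04 units: 0.01 ng for E. coli 055:B5, 0.01 ng for E. coli 0111:B4, 0.003 ng for K. pneumoniae, 0.01 ng for P. aeruginosa, 0.03 ng for S. typhimurium and 0.03 ng for S. marcescens. IC50 came from sigmoidal fits of dose-response curves.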

Escherichia coli [3] = assay: Antibacterial activity against Escherichia coli 0111:B4 assessed as LPS neutralisation by LAL assay; format: functional, organism-based; method in brief: as §1
Klebsiella pneumoniae [4] = assay: Antibacterial activity against Klebsiella pneumoniae assessed as LPS neutralisation by LAL assay; format: functional, organism-based; method in brief: as §1
Salmonella typhimurium [5] = assay: Antibacterial activity against Salmonella Typhimurium assessed as LPS neutralisation by LAL assay; format: functional, organism-based, Salmonella enterica subsp. enterica serovar Typhimurium; settings: Salmonella enterica; method in brief: as §1
Serratia marcescens [6] = assay: Antibacterial activity against Serratia marcescens assessed as LPS neutralisation by LAL assay at 5 uM; format: functional, organism-based
Escherichia coli [7] = assay: Antibacterial activity against Escherichia coli 055:B5 assessed as LPS neutralisation at 5 uM by LAL assay; format: functional, organism-based
Escherichia coli [8] = assay: Antibacterial activity against Escherichia coli 0111:B4 assessed as LPS neutralisation at 5 uM by LAL assay; format: functional, organism-based
Klebsiella pneumoniae [9] = assay: Antibacterial activity against Klebsiella pneumoniae assessed as LPS neutralisation by LAL assay at 5 uM; format: functional, organism-based
Salmonella typhimurium [10] = assay: Antibacterial activity against Salmonella Typhimurium assessed as LPS neutralisation by LAL assay at 5 uM; format: functional, organism-based; settings: Salmonella enterica subsp. enterica serovar Typhimurium
Pseudomonas aeruginosa [11] = assay: Antibacterial activity against Pseudomonas aeruginosa assessed as LPS neutralisation by LAL assay; format: functional, organism-based; method in brief: as §1
Serratia marcescens [12] = assay: Antibacterial activity against Serratia marcescens assessed as LPS neutralisation by LAL assay; format: functional, organism-based; method in brief: as §1
Mus musculus [13] = assay: Survival of Escherichia coli 055:B5 LPS-challenged C57/BL6 mouse at 50 mg/kg, ip after 120 hrs relative to control; format: functional; settings: route intraperitoneal
Method in brief: (§2)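 Male C57/BL6 mice (n = 4–8/group) received a lethal LPS dose: 500 µg for E. coli 0111:B4, 600 µg for E. coli 055:B5 and 600 µg for Salmonella. LPS was premixed with compound in 2% DMSO v/v for 30 min, then injected i.p. Controls got DMSO alone or compound alone. Survival was followed for up to 120 h, and mean survival time was compared by Student's t-test.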

Mus musculus [14] = assay: Survival of Escherichia coli 055:B5 LPS-challenged C57/BL6 mouse at 5 mg/kg, ip after 120 hrs relative 10 control; format: functional, organism-based; parameters: dose 5 mg/kg; method in brief: as §2
Mus musculus [15] = assay: Survival of Escherichia coli 0111:B4 LPS-challenged C57/BL6 mouse at 50 mg/kg, ip after 120 hrs relative to control; format: functional; settings: route intraperitoneal; method in brief: as §2
Mus musculus [16] = assay: Survival of Salmonella LPS-challenged C57/BL6 mouse at 50 mg/kg, ip after 120 hrs relative to control; format: functional; settings: route intraperitoneal; method in brief: as §2

SMILES | Activity (Pseudomonas aeruginosa [1]) | IC50 (Escherichia coli [2]) [µM] | IC50 (Escherichia coli [3]) [nM] | IC50 (Klebsiella pneumoniae [4]) [nM] | IC50 (Salmonella typhimurium [5]) [nM] | Activity (Serratia marcescens [6]) | Activity (Escherichia coli [7]) | Activity (Escherichia coli [8]) | Activity (Klebsiella pneumoniae [9]) | Activity (Salmonella typhimurium [10]) | IC50 (Pseudomonas aeruginosa [11]) [nM] | IC50 (Serratia marcescens [12]) [µM] | survival at 50 mg/kg (Mus musculus [13]) [%] | Activity (Mus musculus [14]) | survival at 50 mg/kg (Mus musculus [15]) [%] | survival at 50 mg/kg (Mus musculus [16]) [%]
CCCc1cc2c(OCC(=O)NCCN(C)C)c(c1)Cc1cc(CCC)cc(c1OCC(=O)NCCN(C)C)Cc1cc(CCC)cc(c1OCC(=O)NCCN(C)C)Cc1cc(OCC(=O)NCCN(C)C)cc(c1CCC)C2 | inactive | 0.05 | 2700 | 400 | 800 | inactive |  |  |  |  |  |  |  |  |  | 
CCCc1cc2c(OCC(=O)NCCN(C)C)c(c1)Cc1cc(CCC)cc(c1OCC(=O)NCCN(C)C)Cc1cc(CCC)cc(c1OCC(=O)NCCN(C)C)Cc1cc(CCC)cc(c1OCC(=O)NCCN(C)C)C2 | inactive | 4.4 | > 5000 | 80 | 4100 |  |  |  |  |  |  |  |  |  |  | 
CC(C)(C)c1cc2c(OCC(=O)NCCCn3cncn3)c(c1)Cc1cc(C(C)(C)C)cc(c1OCC(=O)NCCCn1cncn1)Cc1cc(C(C)(C)C)cc(c1OCC(=O)NCCCn1cncn1)Cc1cc(C(C)(C)C)cc(c1OCC(=O)NCCCn1cncn1)C2 | inactive |  |  |  |  |  | inactive | inactive | inactive | inactive |  |  |  |  |  | 
CN(C)CCNC(=O)COc1c2cccc1Cc1cccc(c1O)Cc1cccc(c1OCC(=O)NCCN(C)C)Cc1cccc(c1O)C2 | inactive | > 5 | > 5000 |  | > 5000 |  |  |  | inactive |  |  |  |  |  |  | 
CC(C)CCOc1c2cccc1Cc1cc(CCCOP(=O)(O)O)cc(c1O)Cc1cccc(c1OCCC(C)C)Cc1cc(CCCOP(=O)(O)O)cc(c1O)C2 | inactive | > 5 |  |  |  |  |  | inactive | inactive | inactive |  |  |  |  |  | 
CC(C)CCOc1c2cc(CCC(=O)NCCN(C)C)cc1Cc1cc(CCC(=O)NCCN(C)C)cc(c1OCCC(C)C)Cc1cc(CCC(=O)NCCN(C)C)cc(c1OCCC(C)C)Cc1cc(CCC(=O)NCCN(C)C)cc(c1OCCC(C)C)C2 | inactive | > 5 | > 5000 | 2400 | 3200 |  |  |  |  |  |  |  |  |  |  | 
CC(C)(C)c1cc2c(OCc3cn(CCN)nn3)c(c1)Cc1cc(C(C)(C)C)cc(c1OCc1cn(CCN)nn1)Cc1cc(OCc3cnnn3CCN)cc(c1C(C)(C)C)Cc1cc(C(C)(C)C)cc(c1OCc1cn(CCN)nn1)C2 |  | 0.6 | 1500 | 900 |  | inactive |  |  |  | inactive | 1000 |  |  |  |  | 
CC(C)(C)c1cc2c(OCCCCN)c(c1)Cc1cc(C(C)(C)C)cc(c1OCCCCN)Cc1cc(C(C)(C)C)cc(c1OCCCCN)Cc1cc(C(C)(C)C)cc(c1OCCCCN)C2 |  | 1.3 | 100 | 500 | 200 |  |  |  |  |  | 500 | 4.5 |  |  |  | 
CC(C)(C)c1cc2c(OCCCCNC(=N)N)c(c1)Cc1cc(C(C)(C)C)cc(c1OCCCCNC(=N)N)Cc1cc(C(C)(C)C)cc(c1OCCCCNC(=N)N)Cc1cc(C(C)(C)C)cc(c1OCCCCNC(=N)N)C2 |  | 0.04 | 700 | 1000 | 600 |  |  |  |  |  | 1500 |  | 40 | inactive | 100 | 60
C=CCc1cc2c(OCC(=O)NCCN(C)C)c(c1)Cc1cc(CC(=C)C)cc(c1OCC(=O)NCCN(C)C)Cc1cc(CC=C)cc(c1OCC(=O)NCCN(C)C)Cc1cc(CC(=C)C)cc(c1OCC(=O)NCCN(C)C)C2 |  | 3.6 | 4700 |  | > 5000 |  |  |  | inactive |  | > 5000 |  |  |  |  | 
CC(C)(C)c1cc2c(OCc3cn(CCN)nn3)c(c1)Cc1cc(C(C)(C)C)cc(c1OCc1cn(CCN)nn1)Cc1cc(C(C)(C)C)cc(c1OCc1cn(CCN)nn1)Cc1cc(C(C)(C)C)cc(c1OCc1cn(CCN)nn1)C2 |  | 0.05 | 2200 | 1000 | 1100 |  |  |  |  |  | 2600 | > 5 |  | inactive | 25 | 100
N=C(N)NCCOc1c2cccc1Cc1cccc(c1O)Cc1cccc(c1OCC(=O)NC(=N)N)Cc1cccc(c1O)C2 | inactive | 4.1 | 3900 |  | > 5000 |  |  |  | inactive |  |  |  |  |  |  | 
CCCc1cc2c(OCC(=O)NCCN(C)C)c(c1)Cc1cc(CC(C)C)cc(c1OCC(=O)NCCN(C)C)Cc1cc(CCC)cc(c1OCC(=O)NCCN(C)C)Cc1cc(CC(C)C)cc(c1OCC(=O)NCCN(C)C)C2 |  | 3.8 | 3700 | 2100 | 3100 |  |  |  |  |  | > 5000 |  |  |  |  | 
CN(C)CCNC(=O)COc1c2cccc1Cc1cccc(c1OCC(=O)NCCN(C)C)Cc1cccc(c1OCC(=O)NCCN(C)C)Cc1cccc(c1OCC(=O)NCCN(C)C)C2 [OTX-008] | inactive | 3.4 | > 5000 | 1500 |  |  |  |  |  | inactive |  | > 5 |  |  |  | 
CC(C)(C)c1cc2c(O)c(c1)Cc1cc(C(C)(C)C)cc(c1OCCNC(=N)N)Cc1cc(C(C)(C)C)cc(c1O)Cc1cc(C(C)(C)C)cc(c1OCCN)C2 | inactive | 4.1 | > 5000 |  | 2600 |  |  |  | inactive |  |  |  |  |  |  | 
CC(C)(C)c1cc2c(O)c(c1)Cc1cc(C(C)(C)C)cc(c1OCCNC(=N)N)Cc1cc(C(C)(C)C)cc(c1O)Cc1cc(C(C)(C)C)cc(c1OCCNC(=N)N)C2 | inactive | > 5 |  |  | 4400 |  |  |  | inactive |  |  |  |  |  |  | 
CN(C)CCNC(=O)COc1c2cc(C(C)(C)C)cc1Cc1cc(C(C)(C)C)cc(c1OCC(=O)NCCN(C)C)Cc1cc(C(C)(C)C)cc(c1OCC(=O)NCCN(C)C)Cc1cc(C(C)(C)C)cc(c1OCC(=O)NCCN(C)C)C2 |  | > 5 | 1400 | 1500 | 600 |  |  |  |  |  | > 5000 | 3.4 |  |  |  | 
NCCNC(=O)COc1c2cccc1Cc1cccc(c1O)Cc1cccc(c1OCC(=O)NCCN)Cc1cccc(c1O)C2 | inactive | > 5 |  |  | > 5000 |  |  | inactive | inactive |  |  |  |  |  |  | 
CC(C)CCOc1c2cccc1Cc1cc(CCC(=O)O)cc(c1O)Cc1cccc(c1OCCC(C)C)Cc1cc(CCC(=O)O)cc(c1O)C2 | inactive | > 5 | > 5000 |  |  |  |  |  | inactive | inactive |  |  |  |  |  | 
CC(C)(C)c1cc2c(OCC(=O)NCCN)c(c1)Cc1cc(C(C)(C)C)cc(c1OCC(=O)NCCN)Cc1cc(C(C)(C)C)cc(c1OCC(=O)NCCN)Cc1cc(C(C)(C)C)cc(c1OCC(=O)NCCN)C2 |  | 0.9 | 1600 | 300 | 600 |  |  |  |  |  | 800 | 1.5 |  |  |  | 
CC(C)CCOc1c2cccc1Cc1cc(CCCOS(=O)(=O)O)cc(c1O)Cc1cccc(c1OCCC(C)C)Cc1cc(CCCOS(=O)(=O)O)cc(c1O)C2 | inactive | 5 | 5000 | 2100 |  |  |  |  |  | inactive |  | 4.2 |  |  |  | 
CC(C)(C)c1cc2c(OCCCCN)c(c1)Cc1cc(C(C)(C)C)cc(c1OCCCCNC(=N)N)Cc1cc(C(C)(C)C)cc(c1OCCCCNC(=N)N)Cc1cc(C(C)(C)C)cc(c1OCCCCNC(=N)N)C2 |  | 0.1 | 400 | 500 | 600 |  |  |  |  |  | 800 | 3.2 |  |  |  | 
CC(C)Cc1cc2c(OCC(=O)NCCN(C)C)c(c1)Cc1cc(CC(C)C)cc(c1OCC(=O)NCCN(C)C)Cc1cc(C(C)C)cc(c1OCC(=O)NCCN(C)C)Cc1cc(CC(C)C)cc(c1OCC(=O)NCCN(C)C)C2 |  | 0.006 | 3100 | 1000 | 400 |  |  |  |  |  | 4200 |  | 60 | inactive |  | 80
